Experimental findings from ChEMBL document CHEMBL4513216, “Probing the Open Global Health Chemical Diversity Library for Multistage-Active Starting Points for Next-Generation Antimalarials” (ACS Infect Dis, 2020) are described below.

A short description of this data set: Toxicity liver stage against HepG2, at 10uM. Format: cell-based. Set-up: test concentration 10 uM, cell line HepG2-A16-CD81EGFP. To be noted: human, HepG2-A16-CD81EGFP cells; read-out: INHIBITION
Put shortly: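 Uninfected HepG2-A16-CD81EGFP cells, 3 × 10^3 per well, 1536-well, plated on prespotted compound at 10 μM final, parasite-free screening media added to match infected plates; puromycin 10 μM positive, DMSO 0.5% negative; run in parallel with 48 h PbLuc assay at 37 °C, 5% CO2; viability by CellTiter-Glo luminescence, normalized to controls.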
With `COc1ccc2c(c1)CN(CC1CC1)C(=O)CCN2CC(C)(C)O`, the cytotoxicity at 10 µM was -13.9%.
In the case of `O=c1c(NCCc2ccc(O)cc2)c(NCc2ccccn2)c1=O`, the cytotoxicity at 10 µM is -2.72%.
As for `O=C(c1ccoc1)N1CCC2(CC1)COC(COCc1ccccn1)C2` (stereo not drawn), the cytotoxicity at 10 µM is -138%.
Regarding `CNC(=O)C1Cn2ccnc2C2(CCN(Cc3csc(C)n3)CC2)O1` (stereo not drawn), the cytotoxicity at 10 µM was -151%.
Take `COc1ccc2c(c1)C1(CCN(Cc3ccoc3)CC1)N(C)CC2`: the cytotoxicity at 10 µM is -8.04%.
In the case of `Cc1n[nH]c(C)c1S(=O)(=O)N(C)Cc1nn(C)c(Cl)c1Cl`, the cytotoxicity at 10 µM worked out at 0.303%.
Take `O=C(c1ccnc(C2CCNCC2)c1)N1CCCC(CO)C1` (stereo not drawn): the cytotoxicity at 10 µM is 3.9%.
The same measure for `Cc1nccn1[C@@H]1CC[C@@H](NC(=O)Cn2c(C)nc3ccccc32)[C@H]1O`: 2.41%; for `Cc1nc(CC(=O)N2CCC(c3ccn4nccc4n3)CC2)cs1`: -0.956%.
Regarding `COc1cc(CN2CCCC[C@]3(C)NC(=O)CC[C@H]23)ccc1F`, the cytotoxicity at 10 µM is -2.32%.
For `Cn1cnc(S(=O)(=O)N2CCCC2c2ccnc3nccn23)c1` (stereo not drawn), the cytotoxicity at 10 µM is 6.28%.
The figure for `CC(C(=O)NC1CC1)n1nc(-c2cccs2)cc(N)c1=O` (stereo not drawn) is 10.9%; for `O=C1NC2(CCN(C(=O)CN3CCOCC3)CC2)Nc2ccc(Cl)cc21` it is 0.961%.
Consider `CC(=O)N1CCC(C)(c2nc(C)no2)CC1`, for which the cytotoxicity at 10 µM is -1.55%.
The same measure for `CC(C)N1CCC(c2nccnc2Nc2cnccn2)CC1`: 1.44%; for `CCc1nnc(Nc2cc(C)nc(C3CCN(c4ccncn4)C3)n2)s1` (stereo not drawn): 4.38%.
In the case of `COCC1CCN(c2cc(C3CN(C)CCO3)nc(C)n2)CC1` (stereo not drawn), the cytotoxicity at 10 µM came out at 4.71%.
As to `CCOc1cc(CNC(=O)NC2CC=CC2)ccc1OC(F)F`, the cytotoxicity at 10 µM was -42.4%.
On to `CCN(CC)CCn1cc(NC(=O)Nc2ccccc2OC)cn1`, for which the cytotoxicity at 10 µM worked out at 12.7%.
For the compound `CC(CNS(C)(=O)=O)Oc1cccc(Cl)c1` (stereo not drawn), the cytotoxicity at 10 µM worked out at 4.6%.
The figure for `O=C(NC1CCCN(Cc2c(F)cccc2F)C1)c1cnccn1` (stereo not drawn) is -1.62%.
The figure for `CCC(NC(=O)CN(C)Cc1ccc(C)o1)c1ccc(C)cc1` (stereo not drawn) is 3.97%.
For the compound `CNC(=O)C1Cc2ccccc2CN1CCC#N` (stereo not drawn), the cytotoxicity at 10 µM amounted to 6.35%.
The figure for `CC(c1ccc(Cl)cc1)N1CCN(CCS(N)(=O)=O)CC1` (stereo not drawn) is -1.37%; for `CSCC(C)(O)CNC(=O)c1ccc(F)cc1Cl` (stereo not drawn) it is -2.79%.
As to `Cc1cc(CN2CCc3cncnc3C2)no1`, the cytotoxicity at 10 µM was determined as 5.84%.
The same measure for `COc1c(C2CCCN2C(=O)c2ccoc2C)c(C)nn1C` (stereo not drawn): 0.243%; for `O=C(Nc1cn[nH]c1)N(CCO)C1CCc2ccccc21` (stereo not drawn): -8.74%; for `O=C(c1ccncc1)N1CCN(c2ccc(F)cc2Cl)CC1`: -140%.
On to `COc1ccc(CSCC(O)CO)c(Cl)c1` (stereo not drawn), for which the cytotoxicity at 10 µM was -142%.
For `Cc1ncsc1C(=O)N1CCN(Cc2ccccc2)CC1C` (stereo not drawn), the cytotoxicity at 10 µM is -161%.
As to `CN(CC(F)(F)F)C(=O)CN1CCC(c2cc3ccccc3[nH]2)CC1`, the cytotoxicity at 10 µM was 4.93%.
On to `Fc1ccc(C(NCc2nnc(C3CC3)o2)C2CCC2)cc1` (stereo not drawn), for which the cytotoxicity at 10 µM is -48.1%.
With `Cc1ccc(N2CCCC(NC(=O)Nc3cnn(C)c3)C2=O)cc1` (stereo not drawn), the cytotoxicity at 10 µM was -44%.
`O=C(NCCCN1CCN(c2ncccn2)CC1)NCC1CCOC1` (stereo not drawn): the cytotoxicity at 10 µM is -56.6%.
On to `N#Cc1cc(F)c(NCCc2ccc(F)cc2)c(F)c1`, for which the cytotoxicity at 10 µM was -60.3%.
Consider `CC(C)N(C)CC(=O)NC1CCc2nccn2C1` (stereo not drawn), for which the cytotoxicity at 10 µM came out at 17.8%.
In the case of `Cc1ccc(S(=O)(=O)NC(=O)c2cccc3c2OCCO3)c(C)c1`, the cytotoxicity at 10 µM is 3.25%.
Take `CC(C)(O)CN1CCN(C(=O)c2cc3ccccc3c(=O)[nH]2)CC1`: the cytotoxicity at 10 µM is 1.52%.
In the case of `Cc1cc(CN2CC[C@H]3C[C@H](C(=O)N(C)C)O[C@@H]3C2)no1`, the cytotoxicity at 10 µM is -5.53%.
As to `COc1ccc(CCC2CCCN(CC(=O)O)C2)cc1` (stereo not drawn), the cytotoxicity at 10 µM was 3.38%.
`CC(C)Oc1cc(N2CCC3(CC2)[C@H](O)C[C@@H]3O)nc(N)n1`: the cytotoxicity at 10 µM is -0.335%.
Consider `CCNc1ncc(CN2C[C@H](C3CC3)[C@@H](N)C2)cn1`, for which the cytotoxicity at 10 µM is -40%.
Consider `Cc1cc(C(F)(F)F)cc(N2CCN(Cc3ccccc3)CC(O)C2)n1` (stereo not drawn), for which the cytotoxicity at 10 µM was found to be 0.165%.
Regarding `Cc1ccc(C)c(CN2CCCn3nc(CNS(C)(=O)=O)cc3C2)c1`, the cytotoxicity at 10 µM is -4.64%.
For the compound `CN(C)CCN1CC(C(=O)NCc2cn3cccnc3n2)CC1=O` (stereo not drawn), the cytotoxicity at 10 µM was -4.29%.
As for `Cc1cc(C)n(-c2ccc(C(=O)NCC(CO)Cc3cccs3)cc2)n1` (stereo not drawn), the cytotoxicity at 10 µM was 6.64%.
As to `O=C(CSCC1CC1)N1CCCN(Cc2ccc(F)cc2)CC1`, the cytotoxicity at 10 µM was 3.54%.
With `CCCc1cc(NCc2cc(C)on2)n2nccc2n1`, the cytotoxicity at 10 µM is -6.85%.
Regarding `O=C(CC1COCCN1)NCCc1noc(-c2ccccc2)n1` (stereo not drawn), the cytotoxicity at 10 µM was 3.05%.
Turning to `COc1ccccc1OC1CCN(C(=O)CCCN2CCOCC2)CC1`, the cytotoxicity at 10 µM is -177%.
Take `Cc1nc(N2CCN(S(C)(=O)=O)CC2)cc(-n2cnc(C)c2C)n1`: the cytotoxicity at 10 µM is -5.83%.
Regarding `COc1ccc(-n2ncc(C(C)NC3CCOCC3)c2C)cc1` (stereo not drawn), the cytotoxicity at 10 µM came to 2.77%.
As to `O=C(Cn1cccnc1=O)NC(Cc1cccs1)c1ccccn1` (stereo not drawn), the cytotoxicity at 10 µM is -2.03%.
The figure for `O=c1oc(-c2ccc(F)cc2)nn1CN1CCCCC1` is -4.35%.
Turning to `CCc1nnc2n1CCN(C(=O)c1cc3ccc(C)cc3[nH]1)C2`, the cytotoxicity at 10 µM is -4.87%.
`COc1cccc(S(=O)(=O)NC(=O)CCC2CCCC2)c1`: the cytotoxicity at 10 µM is 0.428%.
The figure for `Cc1[nH]nc2ncc(C(=O)N3CCN(CCC(C)C)CC3)cc12` is 0.977%; for `Cc1occc1C(=O)N1CCCN(Cc2nccn2C)CC1` it is -1.56%; for `Cc1cc(C)n(CC2CN(c3ccc(C#N)cn3)CCO2)n1` (stereo not drawn) it is -1.56%.
With `Cc1cccc(-c2nc(CNC3CCc4ncnn4C3)no2)c1` (stereo not drawn), the cytotoxicity at 10 µM was -2.09%.
For `CCC(=O)NCC(=O)NCC1CCN(c2cc(Cl)ccc2C)C1` (stereo not drawn), the cytotoxicity at 10 µM is -13.2%.
Consider `COC(=O)C(c1ccccc1)N(C)C(=O)c1ccnc(C)n1` (stereo not drawn), for which the cytotoxicity at 10 µM came out at 1.4%.
The figure for `CC(C)(C)c1n[nH]c(C2CN(C(=O)Cn3ccccc3=O)CCO2)n1` (stereo not drawn) is -1.22%; for `CC(O)CN1CCC(CNCc2cccc(Cl)c2)CC1` (stereo not drawn) it is -23.8%; for `Cc1ccoc1C(=O)N1CCCC(CNS(C)(=O)=O)C1` (stereo not drawn) it is -23.4%.
For the compound `Cc1nnc(NC(=O)NCc2cc(F)cc(F)c2)s1`, the cytotoxicity at 10 µM is -6.07%.
Take `Cc1cnc2c(S(=O)(=O)NCC3CCN(C4CC4)C3)cccc2c1` (stereo not drawn): the cytotoxicity at 10 µM was -6.36%.
`CS(=O)(=O)NC1CCN(C(=O)NCCc2ccccc2F)CC1`: the cytotoxicity at 10 µM is -3.83%.
The same measure for `CCn1ccnc1CN1CCCN(C(=O)c2cc(Cl)c[nH]2)CC1`: -9.6%; for `CCc1nc(CNCC2CCCN2c2cc(NC)ncn2)cs1` (stereo not drawn): -9.11%; for `CCNC(=O)Nc1ccc2c(ccn2CC(=O)N(CC)CC)c1`: -0.421%.
`c1csc(-c2nc(CN3CCOC(Cn4cncn4)C3)co2)c1` (stereo not drawn): the cytotoxicity at 10 µM is -11.8%.
